# Reference: ChEMBL document CHEMBL4373638, “Anthranilic amide and imidazobenzothiadiazole compounds disrupt Mycobacterium tuberculosis membrane potential” (Medchemcomm, 2019)
# Active and inactive are the calls of the source. No cut-off for these calls is given here.
# Key:
# [1] = tested on: Mycobacterium tuberculosis; experiment: Antitubercular activity against non-replicating Mycobacterium tuberculosis H37Rv assessed as microbial killing at 115 to 230 uM at pH 5.5; format: functional, organism-based; settings: TDE = time-dependent effect
# Summary of the method: (§1)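 Non-replicating kill kinetics: late-log H37Rv (OD590 0.6–1.0) resuspended in phosphate citrate buffer with 0.05% tyloxapol, inoculated at ~10⁶ CFU mL⁻¹, compound added (2% DMSO final), incubated standing at 37 °C; aliquots plated for CFU every 7 days, plates counted after 4 weeks at 37 °C.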
# [2] = tested on: Mycobacterium tuberculosis; experiment: Antitubercular activity against Mycobacterium tuberculosis H37Rv infected in mouse RAW264.7 cells; format: functional, organism-based
# RAW264.7 = experiment: Cytotoxicity against mouse RAW264.7 cells; format: cell-based
# [3] = tested on: Mycobacterium tuberculosis; experiment: Antitubercular activity against non-replicating Mycobacterium tuberculosis H37Rv assessed as log reduction in CFU at 10 to 100 uM at pH 4.5 to 6.8 after 7 days; format: functional
# [4] = tested on: Mycobacterium tuberculosis; experiment: Antitubercular activity against non-replicating Mycobacterium tuberculosis H37Rv assessed as microbial killing at 145 to 290 uM at pH 5.5; format: functional, organism-based; settings: TDE = time-dependent effect; summary of the method: as §1
# [5] = tested on: Mycobacterium tuberculosis; experiment: Disruption of membrane potential loss in Mycobacterium tuberculosis H37Rv at < MBC concentration at pH 4.5 after 15 mins measured at pH 6.8 by DiOC2 probe based fluorescence assay; format: functional, organism-based
# [6] = tested on: Mycobacterium tuberculosis; experiment: Disruption of membrane potential loss in Mycobacterium tuberculosis H37Rv at MBC concentration at pH 4.5 after 15 mins measured at pH 5.6 by DiOC2 probe based fluorescence assay; format: functional, organism-based
# Summary of the method: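 Mid-log Mtb grown in 7H9-OADC-Tw, concentrated to OD590 ~1.0 in 7H9-Tw adjusted to assay pH (6.8 or 5.6), loaded with 15 μM DiOC2 for 20 min at RT, washed, then exposed to 2-fold serial dilutions for 15 min at RT; red (488/650 nm) to green (488/530 nm) fluorescence ratio; CCCP positive, DMSO vehicle controls; representative of two runs.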
# HepG2 [7] = experiment: Disruption of mitochondrial membrane potential in human HepG2 cells at less than IC50 concentration after 30 mins by DiOC2 probe based fluorescence assay; format: ADME, cell-based; settings: hepg2, 0.5 h
# [8] = tested on: Mycobacterium tuberculosis; experiment: Antitubercular activity against non-replicating Mycobacterium tuberculosis H37Rv assessed as microbial killing at 130 to 260 uM at pH 5.5; format: functional, organism-based; settings: TDE = time-dependent effect; summary of the method: as §1
# HepG2 [9] = experiment: Disruption of mitochondrial membrane potential in human HepG2 cells up to 200 uM after 30 mins by DiOC2 probe based fluorescence assay; format: ADME, cell-based; settings: hepg2, 0.5 h
# [10] = tested on: Mycobacterium tuberculosis; experiment: Antitubercular activity against non-replicating Mycobacterium tuberculosis H37Rv assessed as microbial killing at 125 to 250 uM at pH 5.5; format: functional, organism-based; settings: TDE = time-dependent effect; summary of the method: as §1
smiles,measurement,setting,value
O=C(Nc1ccc(Cl)cc1)c1ccccc1NS(=O)(=O)c1ccc(Br)cc1,Activity,[1],Tde
CCN(C)c1ccccc1C(=O)Nc1ccc(Cl)cc1Cl,Activity,[2],Active
same,Activity,RAW264.7,Toxic
O=[N+]([O-])c1cc2nc(C(F)(F)F)[nH]c2c2nsnc12,Activity,[3],>4 log10CFU
CS(=O)(=O)Nc1ccccc1C(=O)Nc1ccc(Cl)cc1Cl,Activity,[4],Tde
O=C(Nc1ccc(Cl)cc1Cl)c1ccccc1NS(=O)(=O)c1ccc(Br)cc1,Activity,[5],Active
same,Activity,[6],Active
CCCCNC(=O)c1ccccc1NS(=O)(=O)c1ccc(Br)cc1,Activity,HepG2 [7],Toxic
same,Activity,[5],Active
same,Activity,[6],Active
O=C(Nc1ccccc1)c1ccccc1NS(=O)(=O)c1ccc(Br)cc1,Activity,HepG2 [7],Toxic
same,Activity,[6],Active
O=C(Nc1ccccn1)c1ccccc1NS(=O)(=O)c1ccc(Br)cc1,Activity,[8],Tde
O=[N+]([O-])c1c(Sc2ccccn2)ccc2nsnc12,Activity,HepG2 [7],Toxic
CCNc1ccccc1C(=O)Nc1ccc(Cl)cc1Cl,Activity,[6],Active
same,Activity,HepG2 [9],Non-Toxic
NC(=O)c1ccccc1NS(=O)(=O)c1ccc(Br)cc1,Activity,[6],inactive
same,Activity,HepG2 [9],Non-Toxic
Cc1nnc(Sc2ccc3nsnc3c2[N+](=O)[O-])s1,Activity,HepG2 [7],Toxic
CN(C(=O)c1ccccc1NS(=O)(=O)c1ccc(Br)cc1)c1ccc(Cl)cc1Cl,Activity,HepG2 [7],Toxic
same,Activity,[5],Active
same,Activity,[6],Active
Cc1ccc(S(=O)(=O)Nc2ccccc2C(=O)Nc2ccc(Cl)cc2Cl)cc1,Activity,[10],Tde
